For 12 molecules, zone of inhibition, MIC and inhibition zone (IZ) results are on record in ChEMBL document CHEMBL1154098, “Synthesis, characterization and in vitro antimicrobial activity of novel 2-thioxo-4-thiazolidinones and 4,4'-bis(2-thioxo-4-thiazolidinone-3-yl)diphenylsulfones” (2009).

Assay [1] relates to Staphylococcus aureus. As to the kind of experiment: Antibacterial activity against Staphylococcus aureus NCTC 7447 at 1 mg/mL […] by agar diffusion assay. In kind it is functional. To be noted: read-out: DIZ.
Assay [2] deals with Serratia marcescens. Kind of assay: Antibacterial activity against Serratia marcescens IMRU 70 at 1 mg/mL […] by agar diffusion assay. Format: functional. To be noted: read-out: DIZ.
In assay [3] the test system is Proteus mirabilis. As to the kind of experiment: Antibacterial activity against Proteus mirabilis NCT 289 at 1 mg/mL […] by agar diffusion assay. In kind it is functional. To be noted: read-out: DIZ. (A growth-free zone around the sample is the usual read-out of agar diffusion tests.)
In assay [4] the test system is Aspergillus ochraceus. Kind of assay: Antifungal activity against Aspergillus ochraceus Wilhelm AUCC 230 at 1 mg/mL after 48 hrs by agar diffusion assay. In kind it is functional. To be noted: Wilhelm AUCC 230, 48 h, read-out: DIZ. A digest of the protocol: (§1)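 Fungi were grown on Czapek's–Dox agar and assayed by agar diffusion. Test solution was 1 mg mL-1 in DMF, with DMF as negative control. After 48 h incubation, the inhibition zone diameter was measured in mm.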

The subject of assay [5] is Penicillium chrysogenum. As to the kind of experiment: Antifungal activity against Penicillium chrysogenum Thom AUCC 530 at 1 mg/mL after 48 hrs by agar diffusion assay. In kind it is functional. To be noted: Thom AUCC 530, 48 h, read-out: DIZ. A digest of the protocol: as §1
The subject of assay [6] is Bacillus cereus. Kind of assay: Antibacterial activity against Bacillus cereus ATCC 14579 at 1 mg/mL […] by agar diffusion assay. To be noted: read-out: DIZ. Format: functional.
Assay [7] relates to Bacillus cereus. Kind of assay: Antibacterial activity against Bacillus cereus ATCC 14579 after 24 hrs by agar diffusion assay. Format: functional. To be noted: ATCC 14579, 24 h.
Assay [8] concerns Staphylococcus aureus. As to the kind of experiment: Antibacterial activity against Staphylococcus aureus NCTC 7447 at 25 ug/mL […] by agar diffusion assay. Format: functional. To be noted: read-out: DIZ.
The test system of assay [9] is Serratia marcescens. Kind of assay: Antibacterial activity against Serratia marcescens IMRU 70 at 25 ug/mL […] by agar diffusion assay. To be noted: read-out: DIZ. Format: functional.
In assay [10] the test system is Proteus mirabilis. Kind of assay: Antibacterial activity against Proteus mirabilis NCT 289 at 25 ug/mL […] by agar diffusion assay. Format: functional. To be noted: read-out: DIZ.
For assay [11], the system named is Bacillus cereus. As to the kind of experiment: Antibacterial activity against Bacillus cereus ATCC 14579 at 25 ug/mL […] by agar diffusion assay. Format: functional. To be noted: read-out: DIZ.
For assay [12], the system named is Aspergillus ochraceus. Kind of assay: Antifungal activity against Aspergillus ochraceus Wilhelm AUCC 230 at 25 ug/mL after 24 hrs by agar diffusion assay. In kind it is functional. To be noted: Wilhelm AUCC 230, 24 h, read-out: DIZ.
The test system of assay [13] is Penicillium chrysogenum. Kind of assay: Antifungal activity against Penicillium chrysogenum Thom AUCC 530 at 25 ug/mL after 24 hrs by agar diffusion assay. In kind it is functional. To be noted: Thom AUCC 530, 24 h, read-out: DIZ.
For assay [14], the system named is Aspergillus ochraceus. Kind of assay: Antifungal activity against Aspergillus ochraceus Wilhelm AUCC 230 at 30 ug/mL after 48 hrs by agar diffusion assay. In kind it is functional, organism-based.
Assay [15] has as its system Penicillium chrysogenum. Kind of assay: Antifungal activity against Penicillium chrysogenum Thom AUCC 530 at 30 ug/mL after 48 hrs by agar diffusion assay. In kind it is functional, organism-based. A digest of the protocol: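 Agar-diffusion assay on Czapek's–Dox agar inoculated with the fungal culture. Test solutions were 1 mg mL-1 in DMF, with DMF as the negative control and Mycostatine (30 µg mL-1) as the reference drug. Plates were incubated for 48 h, and the inhibition zone diameter was measured in mm.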

For assay [16], the system named is Penicillium chrysogenum. Kind of assay: Antifungal activity against Penicillium chrysogenum Thom AUCC 530 after 48 hrs by agar diffusion assay. In kind it is functional. To be noted: Thom AUCC 530, 48 h.

Where only a bound is given, the exact number is not on record here.

Take `COc1ccc(/C=C2\SC(=S)N(c3ccc(S(=O)(=O)c4ccc(N5C(=O)/C(=C/c6ccc(OC)cc6)SC5=S)cc4)cc3)C2=O)cc1`: the zone of inhibition at 1000 µg/mL in the assay with Staphylococcus aureus [1] was found to be 17 mm; in the assay on Serratia marcescens [2] it was 13 mm; with Proteus mirabilis [3] it was 25 mm; in the assay on Aspergillus ochraceus [4] it was 11 mm; in the assay on Penicillium chrysogenum [5] it was 11 mm; in the assay with Bacillus cereus [6], 16 mm.
Turning to `CCO/C=C1/SC(=S)N(c2ccc(S(N)(=O)=O)cc2)C1=O`, the zone of inhibition at 1000 µg/mL in the assay on Staphylococcus aureus [1] came out at 25 mm; with Serratia marcescens [2], 23 mm; in the assay on Proteus mirabilis [3] it was 23 mm; with Aspergillus ochraceus [4] it was 12 mm; in the assay on Penicillium chrysogenum [5], 18 mm; in the assay on Bacillus cereus [6], 12 mm.
As to `N#CC(C#N)=C1SC(=S)N(c2ccc(S(N)(=O)=O)cc2)C1=O`, the zone of inhibition at 1000 µg/mL in the assay with Staphylococcus aureus [1] was found to be 15 mm; with Serratia marcescens [2], 24 mm; in the assay on Proteus mirabilis [3], 18 mm; with Aspergillus ochraceus [4], 14 mm; in the assay with Penicillium chrysogenum [5] it was 14 mm; in the assay on Bacillus cereus [6] it was 32 mm. The molecule also returned an MIC in the assay on Bacillus cereus [7] of less than 50 µg/mL.
With `COc1ccc(/C=C2/SC(=S)N(c3ccc(S(N)(=O)=O)cc3)C2=O)cc1`, the zone of inhibition at 1000 µg/mL was determined as 27 mm in the assay on Staphylococcus aureus [1]; 15 mm in the assay on Serratia marcescens [2]; 19 mm in the assay with Proteus mirabilis [3]; 19 mm with Aspergillus ochraceus [4]; 17 mm in the assay with Penicillium chrysogenum [5]; 10 mm in the assay on Bacillus cereus [6].
For the molecule `NS(=O)(=O)c1ccc(N2C(=O)/C(=C\c3ccc(/C=C4/SC(=S)N(c5ccc(S(N)(=O)=O)cc5)C4=O)cc3)SC2=S)cc1`, the zone of inhibition at 1000 µg/mL in the assay on Staphylococcus aureus [1] came out at 13 mm; with Serratia marcescens [2], 19 mm; in the assay on Proteus mirabilis [3] it was 22 mm; in the assay with Aspergillus ochraceus [4], 16 mm; with Penicillium chrysogenum [5] it was 15 mm; with Bacillus cereus [6], 33 mm. Moreover, in the assay on Bacillus cereus [7], the MIC is less than 50 µg/mL.
Consider `CC1(C)S[C@@H]2[C@H](NC(=O)[C@H](N)c3ccccc3)C(=O)N2[C@H]1C(=O)O` [AMPICILLIN], for which the zone of inhibition at 25 µg/mL with Staphylococcus aureus [8] came out at 40 mm; with Serratia marcescens [9], 40 mm; in the assay on Proteus mirabilis [10], 40 mm; in the assay on Bacillus cereus [11], 43 mm; in the assay on Aspergillus ochraceus [12] it was 10 mm; in the assay with Penicillium chrysogenum [13] it was 16 mm.
Regarding NYSTATIN, the inhibition zone (IZ) in the assay with Aspergillus ochraceus [14] was 40 mm; with Penicillium chrysogenum [15], 43 mm.
Consider `Cc1ccc(/C=C2/SC(=S)N(c3ccc(S(N)(=O)=O)cc3)C2=O)cc1`, for which the zone of inhibition at 1000 µg/mL was 14 mm in the assay on Staphylococcus aureus [1]; 18 mm with Serratia marcescens [2]; 17 mm in the assay with Proteus mirabilis [3]; 14 mm in the assay on Aspergillus ochraceus [4]; 10 mm with Penicillium chrysogenum [5]; 34 mm in the assay on Bacillus cereus [6]. The MIC with Bacillus cereus [7] was less than 50 µg/mL.
In the case of `O=C1CSC(=S)N1c1ccc(S(=O)(=O)c2ccc(N3C(=O)CSC3=S)cc2)cc1`, the zone of inhibition at 1000 µg/mL came out at 15 mm in the assay with Staphylococcus aureus [1]; 10 mm in the assay with Serratia marcescens [2]; 24 mm with Proteus mirabilis [3]; 26 mm with Aspergillus ochraceus [4]; 12 mm in the assay on Penicillium chrysogenum [5]; 13 mm with Bacillus cereus [6].
With `NS(=O)(=O)c1ccc(N2C(=O)CSC2=S)cc1`, the zone of inhibition at 1000 µg/mL turned out to be 28 mm with Staphylococcus aureus [1]; 20 mm in the assay with Serratia marcescens [2]; 24 mm in the assay on Proteus mirabilis [3]; 18 mm in the assay on Aspergillus ochraceus [4]; 16 mm with Penicillium chrysogenum [5]; 13 mm in the assay on Bacillus cereus [6].
On to `CN(C)/C=N/S(=O)(=O)c1ccc(N2C(=O)/C(=C\N(C)C)SC2=S)cc1`, for which the zone of inhibition at 1000 µg/mL in the assay with Staphylococcus aureus [1] came out at 16 mm; with Serratia marcescens [2], 12 mm; in the assay with Proteus mirabilis [3] it was 20 mm; with Aspergillus ochraceus [4] it was 16 mm; in the assay with Penicillium chrysogenum [5], 16 mm; with Bacillus cereus [6] it was 15 mm.
On to `O=C1CSC(=S)N1c1ccc(S(=O)(=O)Nc2ncccn2)cc1`, for which the zone of inhibition at 1000 µg/mL was 18 mm in the assay with Staphylococcus aureus [1]; 22 mm in the assay on Serratia marcescens [2]; 19 mm in the assay on Proteus mirabilis [3]; 15 mm in the assay with Aspergillus ochraceus [4]; 35 mm in the assay on Penicillium chrysogenum [5]; 16 mm in the assay with Bacillus cereus [6]. Further, the minimum inhibitory concentration (MIC) with Penicillium chrysogenum [16] was less than 50 µg/mL.

What is called MIC is the smallest concentration in the dilution series that meets the test's criterion for growth inhibition.
